Results reported in ChEMBL document CHEMBL3853290, “Sesquiterpenoids Isolated from Two Species of the Asteriscus Alliance” (J Nat Prod, 2016).

system: not listed separately; test: Cytotoxicity against human HL60 cells assessed as cell growth inhibition after 72 hrs by MTT assay; type: functional, cell-based; settings: HL-60, 72 h
Summary of the method: (§1)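 Cells from DSMZ, grown in RPMI 1640 with 2 mM L-glutamine and 10% heat-inactivated FBS. 1 × 10^4 exponentially growing cells per well exposed to a range of compound concentrations. MTT (0.5 mg/mL) added, 4 h at 37 °C, then 10% SDS in 0.05 M HCl overnight at room temperature in the dark. Absorbance read at 570 nm. IC50 from nonlinear regression, means ± SE of ≥3 independent experiments in triplicate. Etoposide as positive control.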

Which IC50 does the source give for `C/C1=C/CC[C@]23O[C@H]2[C@H](OC3=O)C(C)(C)/C=C/C1=O` here?
Its IC50 is greater than 10 µM.

For `CC1(C)/C=C\C(=O)[C@@]2(C)O[C@H]2CCC2=C[C@@H]1OC2=O`, which IC50 is on record?
The IC50 was 5.4 µM.

Which IC50 does the source give for `CC1(C)C[C@@H]2C(=O)[C@](C)(O)/C=C\C[C@@H]3C(=O)O[C@H]1[C@@H]32` here?
The IC50 was greater than 10 µM.

With `COc1cc([C@@H]2c3cc4c(cc3[C@@H](O[C@@H]3O[C@@H]5CO[C@@H](C)O[C@H]5[C@H](O)[C@H]3O)[C@H]3COC(=O)[C@H]23)OCO4)cc(OC)c1O` [ETOPOSIDE] as the compound, how does the IC50 read?
The IC50 was 0.5 µM.

With `CCO[C@H]1CCC2=C[C@H](OC2=O)C(C)(C)/C=C\C(=O)[C@H]1C` as the compound, how does the IC50 read?
Its IC50 is greater than 10 µM.

With `C[C@@H]1C(=O)/C=C\C(C)(C)[C@@H]2C=C(CC[C@@H]1O)C(=O)O2` as the compound, how does the IC50 read?
Its IC50 is greater than 10 µM.

system: MOLT-3; test: (§2) Cytotoxicity against human MOLT3 cells assessed as cell growth inhibition after 72 hrs by MTT assay; type: functional, cell-based; settings: not given; summary of the method: as §1

With `CC1(C)/C=C\C(=O)[C@@]2(C)O[C@H]2CCC2=C[C@@H]1OC2=O` as the compound, how does the “growth inhibition (GI)” value read?
Its value is “Dose-dependent effect”.

system: not listed separately; test: as §2; type: functional, cell-based; settings: MOLT-3, 72 h; summary of the method: as §1

Which IC50 does the source give for `C/C1=C/CC[C@]23O[C@H]2[C@H](OC3=O)C(C)(C)/C=C/C1=O` here?
Its IC50 is greater than 10 µM.

For `CC1(C)/C=C\C(=O)[C@@]2(C)O[C@H]2CCC2=C[C@@H]1OC2=O`, which IC50 is on record?
Its IC50 is 4.1 µM.

Which IC50 does the source give for `CC1(C)C[C@@H]2C(=O)[C@](C)(O)/C=C\C[C@@H]3C(=O)O[C@H]1[C@@H]32` here?
The IC50 was greater than 10 µM.

With `COc1cc([C@@H]2c3cc4c(cc3[C@@H](O[C@@H]3O[C@@H]5CO[C@@H](C)O[C@H]5[C@H](O)[C@H]3O)[C@H]3COC(=O)[C@H]23)OCO4)cc(OC)c1O` [ETOPOSIDE] as the compound, how does the IC50 read?
The IC50 was 0.7 µM.

Which IC50 does the source give for `CCO[C@H]1CCC2=C[C@H](OC2=O)C(C)(C)/C=C\C(=O)[C@H]1C` here?
The IC50 was greater than 10 µM.

For `C[C@@H]1C(=O)/C=C\C(C)(C)[C@@H]2C=C(CC[C@@H]1O)C(=O)O2`, which IC50 is on record?
Its IC50 is greater than 10 µM.
